In data set [1] the test system is MCF7. Description: Cell cycle arrest in human MCF7 cells assessed as accumulation at S phase at 4 uM after 24 hrs by propidium iodide staining-based flow cytometric analysis (reference value: 5%). In kind it is functional. In general terms: Flow cytometry measures light scatter and fluorescence of single cells or particles in a stream.
In data set [2] the test system is MCF7. The experiment in a line: Cell cycle arrest in human MCF7 cells assessed as accumulation at G1 phase at 4 uM after 24 hrs by propidium iodide staining-based flow cytometric analysis (reference value: 77%). In kind it is functional.
In data set [3] the test system is MCF7. Description: Cell cycle arrest in human MCF7 cells assessed as accumulation at G0 phase at 4 uM after 24 hrs by propidium iodide staining-based flow cytometric analysis (reference value: 3%). In kind it is functional.
The test system of data set [4] is MCF7. The experiment in a line: Cell cycle arrest in human MCF7 cells assessed as accumulation at G2/M phase at 4 uM after 24 hrs by propidium iodide staining-based flow cytometric analysis (reference value: 15%). The class given is functional.
Data set [5] has as its system MDA-MB-231. Description: Cytotoxicity against human MDA-MB-231 cells assessed as cell viability at 0.5 to 32 uM after 24 hrs by MTT assay. In kind it is functional, cell-based. The method, boiled down: (§1)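 Cells seeded at 10,000/well, incubated overnight, then exposed 24 h to 0.5–32 µM, etoposide as standard. MTT added, 2 h at 37 °C; formazan solubilised in extraction buffer, OD read at 570 nm; percent viability determined. Triplicates, Student t-test.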
(Tetrazolium assays rely on reduction of a dye to a coloured formazan, in cell work by metabolically active cells.)

Data set [6] concerns MCF7. Description: Antiangiogenic activity in human MCF7 cells assessed as downregulation of STAT3 protein expression at 4 uM after 24 hrs by Western blotting analysis. The class given is functional, cell-based. For orientation: Immunoblotting shows a protein as a band on a membrane.
In data set [7] the test system is MCF7. The experiment in a line: Antiinvasive activity in human MCF7 cells assessed as downregulation of alphaVbeta3 integrin protein expression at 4 uM after 24 hrs by Western blot analysis. In kind it is functional, cell-based.
Data set [8] deals with MCF7. Description: Antimitotic activity in human MCF7 cells assessed as downregulation of Cdk1 protein expression at 4 uM after 24 hrs by Western blotting analysis. In kind it is functional, cell-based.
Data set [9] has as its system MCF7. The experiment in a line: Induction of apoptosis in human MCF7 cells assessed as upregulation of cytochrome-c protein expression in cytosol at 4 uM after 24 hrs by Western blotting analysis. In kind it is functional, cell-based.
Data set [10] has as its system MCF7. The experiment in a line: Cytotoxicity against human MCF7 cells assessed as cell viability at 0.5 to 32 uM after 24 hrs by MTT assay. In kind it is functional, cell-based. A digest of the protocol:
as §1

For data set [11], the system named is MCF7. Description: Antiangiogenic activity in human MCF7 cells assessed as downregulation of ERK1/2 protein expression at 4 uM after 24 hrs by Western blotting analysis. The class given is functional, cell-based.
Data set [12] has as its system PANC-1. Description: Cytotoxicity against human PANC1 cells assessed as cell viability at 0.5 to 32 uM after 24 hrs by MTT assay. In kind it is functional, cell-based. A digest of the protocol: as §1
The test system of data set [13] is MCF7. Description: Antiangiogenic activity in human MCF7 cells assessed as downregulation of AKT phosphorylation at Ser473 at 4 uM after 24 hrs by Western blotting analysis. The class given is functional, cell-based.
Data set [14] deals with MCF7. Description: Antimitotic activity in human MCF7 cells assessed as upregulation of cyclin B1 protein expression at 4 uM after 24 hrs by Western blotting analysis. The class given is functional, cell-based.
In data set [15] the test system is MCF7. The experiment in a line: Antimitotic activity in human MCF7 cells assessed as upregulation of p53 protein expression at 4 uM after 24 hrs by Western blotting analysis. The class given is functional, cell-based.
For data set [16], the system named is MCF7. Description: Antiangiogenic activity in human MCF7 cells assessed as upregulation of STAT1 protein expression at 4 uM after 24 hrs by Western blotting analysis. The class given is functional, cell-based.
Data set [17] concerns MCF7. The experiment in a line: Antiangiogenic activity in human MCF7 cells assessed as downregulation of phosphorylated ERK1/2 protein expression at 4 uM after 24 hrs by Western blotting analysis. The class given is functional, cell-based.
Data set [18] deals with MCF7. The experiment in a line: Antiangiogenic activity in human MCF7 cells assessed as effect on AKT1 protein expression at 4 uM after 24 hrs by Western blotting analysis. The class given is functional, cell-based.
The test system of data set [19] is MCF7. Description: Antiangiogenic activity in human MCF7 cells assessed as downregulation of VEGF-A protein expression at 4 uM after 24 hrs by Western blotting analysis. The class given is functional, cell-based.
The test system of data set [20] is HUVEC. The experiment in a line: Cytotoxicity against HUVEC assessed as cell viability at 1 uM after 6 hrs by MTT assay. The note with it: human. The class given is cell-based. The method, boiled down:
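HUVEC at 10,000 cells/well exposed for 6 h across 0.5–32 µM; percent viability plotted, etoposide as standard. Triplicates, Student t-test.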

Data set [21] has as its system MCF7. The experiment in a line: Induction of apoptosis in human MCF7 cells assessed as upregulation of caspase-9 protein expression at 4 uM after 24 hrs by Western blotting analysis. The class given is functional, cell-based.
In data set [22] the test system is MCF7. The experiment in a line: Disruption of mitochondrial membrane potential in human MCF7 cells at 4 uM after 24 hrs by JC-1 dye-based fluorescence assay. In kind it is functional, cell-based. The method, boiled down:
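MCF-7 cells exposed 24 h at 4 µM, etoposide as reference, then stained with 2.5 µM JC-1 for 20 min at room temperature. Fluorescence imaging: red J-aggregates indicate intact potential, green monomers indicate loss, read as red-to-green shift.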

For data set [23], the system named is HUVEC. Description: Antiangiogenic activity in HUVEC assessed as inhibition of VEGF-A-induced tube formation at 1 uM after 6 hrs by inverted microscopic analysis. The note with it: Homo sapiens. The class given is functional, cell-based. A digest of the protocol:
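HUVEC (ECM medium, 5% FBS, 1% ECGS) seeded at 5×10^3 cells/well on EC matrix solidified at 37 °C, grown 12 h in endothelial growth media, then treated at 1 µM final for about 6 h. Tube formation examined by inverted microscopy. Etoposide as reference.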

The values that follow come from ChEMBL document CHEMBL2440107, “Quinazolino linked 4β-amidopodophyllotoxin conjugates regulate angiogenic pathway and control breast cancer cell proliferation” (Bioorg Med Chem, 2013).

SMILES strings stand for the structures. The source made the active and inactive calls. No cut-off for these calls is given here.

Take `COc1cc([C@@H]2c3cc4c(cc3[C@@H](NC(=O)CCCCCOc3ccc5nc(C)n(-c6cc(OC)c(OC)c(OC)c6)c(=O)c5c3)[C@H]3COC(=O)[C@H]23)OCO4)cc(OC)c1OC`: the Activity in [1] stood at 5%; in data set [2], 50%; in data set [3], 7%; in [4], 39%.
For the molecule `COc1cc([C@@H]2c3cc4c(cc3[C@@H](NC(=O)CCCCOc3ccc5nc(C)n(-c6ccc(F)cc6)c(=O)c5c3)[C@H]3COC(=O)[C@H]23)OCO4)cc(OC)c1OC`, the Activity in data set [1] stood at 5%; in data set [2], 49%; in data set [3] it was 8%; in data set [4], 38%.
For the molecule `COc1ccc(-n2c(C)nc3ccc(OCCCCCC(=O)N[C@@H]4c5cc6c(cc5[C@@H](c5cc(OC)c(OC)c(OC)c5)[C@H]5C(=O)OC[C@@H]54)OCO6)cc3c2=O)cc1`, the result in data set [5], in [6], in [7], in data set [8], in data set [9] and in data set [10] was Active. Besides, the outcome in [11], in data set [12], in data set [13], in [14], in [15] and in data set [16] was Active. The result in data set [17], in data set [19] and in [21] was Active. Also, the Activity in [1] is 4%; in [2], 47%; in data set [3] it was 8%; in data set [4], 41%; in [20] it was “Non-toxic”. The outcome in data set [18] was inactive.
In the case of `COc1cc([C@@H]2c3cc4c(cc3[C@@H](NC(=O)CCCCOc3ccc5nc(C)n(-c6ccc(Cl)c(Cl)c6)c(=O)c5c3)[C@H]3COC(=O)[C@H]23)OCO4)cc(OC)c1OC`, the Activity was found to be 5% in [1], 49% in [2], 12% in data set [3] and 34% in [4].
For the molecule `COc1cc(OC)cc(-n2c(C)nc3ccc(OCCCCCC(=O)N[C@@H]4c5cc6c(cc5[C@@H](c5cc(OC)c(OC)c(OC)c5)[C@H]5C(=O)OC[C@@H]54)OCO6)cc3c2=O)c1`, the Activity in [1] is 5%; in data set [2] it was 49%; in data set [3] it was 9%; in data set [4], 37%.
With `COc1cc([C@@H]2c3cc4c(cc3[C@@H](NC(=O)CCCCCOc3ccc5nc(C)n(-c6ccc([N+](=O)[O-])cc6)c(=O)c5c3)[C@H]3COC(=O)[C@H]23)OCO4)cc(OC)c1OC`, the outcome in data set [5], in data set [6], in [7], in data set [8], in data set [9] and in data set [10] was Active. Also, the result in data set [11], in data set [12], in data set [13], in [14], in [15] and in data set [16] was Active. The result in data set [17], in data set [19] and in [21] was Active. The Activity in data set [1] is reported as 5%; in data set [2] it was 49%; in data set [3], 5%; in data set [4] it was 41%; in [20], “Non-toxic”. The outcome in data set [18] was inactive.
`COc1cc([C@@H]2c3cc4c(cc3[C@@H](O[C@@H]3O[C@@H]5CO[C@@H](C)O[C@H]5[C@H](O)[C@H]3O)[C@H]3COC(=O)[C@H]23)OCO4)cc(OC)c1O` [ETOPOSIDE]: the result in data set [7], in data set [9], in data set [22] and in [21] was Active. The Activity in data set [1] is given as 6%; in data set [2], 18%; in data set [3], 9%; in [4], 67%; in data set [20], “Non-toxic”.
As for `COc1ccc(-n2c(C)nc3ccc(OCCCCC(=O)N[C@@H]4c5cc6c(cc5[C@@H](c5cc(OC)c(OC)c(OC)c5)[C@H]5C(=O)OC[C@@H]54)OCO6)cc3c2=O)cc1`, the Activity is on record as 10% in data set [1], 44% in data set [2], 7% in data set [3] and 39% in data set [4].
As to `COc1cc([C@@H]2c3cc4c(cc3[C@@H](NC(=O)CCCCCOc3ccc5nc(C)n(-c6ccc(Cl)c(Cl)c6)c(=O)c5c3)[C@H]3COC(=O)[C@H]23)OCO4)cc(OC)c1OC`, the outcome in data set [5], in [6], in data set [7], in data set [8], in data set [9] and in data set [10] was Active. For the same molecule, the result in data set [11], in data set [22], in data set [12], in data set [13], in data set [14] and in data set [15] was Active. The result in data set [16], in [17], in data set [19] and in [21] was Active. Further, the inhibition result in data set [23] was “Active”. Moreover, the Activity is given as 5% in data set [1]; 45% in data set [2]; 10% in [3]; 40% in [4]; “Non-toxic” in [20]. In addition, the result in [18] was inactive.
As to `COc1cc([C@@H]2c3cc4c(cc3[C@@H](NC(=O)CCCCOc3ccc5nc(C)n(-c6ccc([N+](=O)[O-])cc6)c(=O)c5c3)[C@H]3COC(=O)[C@H]23)OCO4)cc(OC)c1OC`, the Activity in data set [1] is 5%; in data set [2], 51%; in data set [3], 5%; in data set [4], 40%.
Turning to `COc1cc(OC)cc(-n2c(C)nc3ccc(OCCCCC(=O)N[C@@H]4c5cc6c(cc5[C@@H](c5cc(OC)c(OC)c(OC)c5)[C@H]5C(=O)OC[C@@H]54)OCO6)cc3c2=O)c1`, the Activity in data set [1] is recorded as 6%; in data set [2] it was 49%; in data set [3], 6%; in data set [4], 39%.
`COc1cc([C@@H]2c3cc4c(cc3[C@@H](NC(=O)CCCCOc3ccc5nc(C)n(-c6cc(OC)c(OC)c(OC)c6)c(=O)c5c3)[C@H]3COC(=O)[C@H]23)OCO4)cc(OC)c1OC`: the Activity in [1] came to 5%; in data set [2], 51%; in [3], 10%; in data set [4], 35%.
